# Results gathered from unrelated publications.
# Protocols differ between the studies behind these lines.
# Target: Serine/threonine-protein kinase BRSK2 (BRSK2, Homo sapiens, UniProt Q8IWQ3)
# Residues used in one study (Q8IWQ3 1-736): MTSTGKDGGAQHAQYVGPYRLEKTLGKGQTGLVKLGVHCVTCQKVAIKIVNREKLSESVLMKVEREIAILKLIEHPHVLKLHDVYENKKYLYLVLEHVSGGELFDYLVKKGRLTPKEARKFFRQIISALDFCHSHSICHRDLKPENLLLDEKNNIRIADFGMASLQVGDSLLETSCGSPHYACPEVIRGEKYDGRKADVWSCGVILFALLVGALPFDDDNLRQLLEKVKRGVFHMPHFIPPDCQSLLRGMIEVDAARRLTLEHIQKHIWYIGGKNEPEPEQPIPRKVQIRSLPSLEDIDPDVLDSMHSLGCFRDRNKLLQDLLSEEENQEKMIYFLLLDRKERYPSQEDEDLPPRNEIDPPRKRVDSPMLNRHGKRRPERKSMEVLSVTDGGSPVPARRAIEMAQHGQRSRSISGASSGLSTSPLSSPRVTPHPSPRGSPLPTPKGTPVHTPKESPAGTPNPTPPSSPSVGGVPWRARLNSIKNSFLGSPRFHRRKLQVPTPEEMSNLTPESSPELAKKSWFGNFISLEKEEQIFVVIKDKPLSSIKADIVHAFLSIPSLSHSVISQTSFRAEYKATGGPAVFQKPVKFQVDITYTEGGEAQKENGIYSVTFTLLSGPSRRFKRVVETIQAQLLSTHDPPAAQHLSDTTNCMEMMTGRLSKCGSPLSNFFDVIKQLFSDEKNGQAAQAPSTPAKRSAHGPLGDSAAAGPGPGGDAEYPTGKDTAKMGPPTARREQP
Compound,effect on,technique,concentration,remaining binding [%]
FC(F)(F)Oc1cccc(-c2cnc3ccc(-c4ccncc4)nn23)c1,cell-free assay,competition with immobilised ligand,5 µM,80
CN(C)c1nccc(-c2cnc3ncccn23)n1,binding,,1 µM,100
O=C(O)[C@@H]1[C@@H](Cn2nnc3ccccc3c2=O)CC[C@H]1C(=O)c1ccc(OCCC2CCOCC2)cc1,cell-free assay,competition with immobilised ligand,1 µM,100
N[C@@H]1CCN(c2nccc(-c3cnn4ncccc34)n2)C1,binding,,1 µM,100
COc1cnc(Nc2cccc(S(N)(=O)=O)c2)nc1N1CCN(c2ccccc2)C(=O)C1,binding,competition with immobilised ligand,1 µM,100
F[C@@H]1CCN(c2nccc(-c3cnn4ncccc34)n2)C1,binding,,1 µM,100
O=C(NS(=O)(=O)c1ccc(NCC2CCOCC2)c([N+](=O)[O-])c1)c1ccc(N2CCN(Cc3ccc(C(F)(F)F)cc3-c3ccc(Cl)cc3)CC2)cc1Oc1cnc2[nH]ccc2c1,cell-free assay,competition with immobilised ligand,1 µM,87
CC1CCCN1c1nccc(-c2cnn3ncccc23)n1 (stereo not drawn),binding,,1 µM,100
CCCCN(CCCC)C(=O)CN1C[C@H](c2cc(OC)c3c(c2)OCO3)[C@@H](C(=O)O)[C@@H]1CC(C)(C)CCC,cell-free assay,competition with immobilised ligand,1 µM,95.6
O=C(c1ccc(Nc2nccc(-c3cc4ccccc4s3)n2)cc1)N1CCC(N2CCCC2)CC1,binding,competition with immobilised ligand,1 µM,91
C[C@H]1CCN(c2nccc(-c3cnn4ncccc34)n2)C1,binding,,1 µM,96
O=C(Nc1cnc(Oc2ccc(F)cc2)nc1)N1CCc2ncccc2[C@@H]1c1ccc(F)cc1,cell-free assay,competition with immobilised ligand,1 µM,89
COc1ccnn2ncc(-c3ccnc(N(C)C)n3)c12,binding,,1 µM,76
CN(C)c1ncnc(-c2ccc3nc(Nc4cc(CN5CCN(C(=O)CC(F)(F)F)CC5)ccn4)[nH]c3c2)c1Cl,cell-free assay,competition with immobilised ligand,1 µM,100
O=C(NCCCN1CCOCC1)c1ccc(Nc2ncc(Cl)c(-c3ccc(Cl)s3)n2)cc1,binding,competition with immobilised ligand,1 µM,45
O=C(NCC1CCOCC1)c1n[nH]cc1NC(=O)c1c(F)cccc1F,binding,competition with immobilised ligand,1 µM,95
C=CC(=O)N1CCC(C(=O)NCC(=O)N2CCN(c3nc(-c4cnc(N)nc4C(F)F)nc(N4CCOCC4)n3)CC2)CC1,binding,competition with immobilised ligand,1 µM,100
C[C@H](c1ccnc(Nc2nc3ccc(-c4cc(N(C)C)ncn4)cc3[nH]2)c1)N1CCN(C(=O)CC(F)(F)F)CC1,cell-free assay,competition with immobilised ligand,0.1 µM,100
Nc1ncc2c(n1)-c1c([nH]c3ccc(C#CC4CC4)cc13)CCCC2,binding,competition with immobilised ligand,1 µM,93
O=C(NCCCN1CCOCC1)c1ccc(Nc2nccc(-c3cc4ccccc4s3)n2)cc1,binding,competition with immobilised ligand,1 µM,77
CNC(=O)[C@@H]1CC[C@@H](n2c(-c3ccc4cnccc4c3)nc3ccc(C(=O)NCc4cccc(C(N)=O)c4)cc32)C1,binding,competition with immobilised ligand,1 µM,93
